Data taken from ChEMBL document CHEMBL1154044, “5-Nitro-2-furyl derivative actives against Trypanosoma cruzi: preliminary in vivo studies” (Eur J Med Chem, 2009).
Calls of active or inactive are those of the source. The rule behind the calls is not given here.

Legend:
Mus musculus [1] = assay: Toxicity in CD1 mouse lung at 450 mg/kg, po after 3 days by histological study; format: organism-based; design: dose 450 mg/kg, route oral; conditions: in vivo, 72 h
Outline: (§1)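 Healthy female CD1 mice (20–22 g), 5–7 per group, given a single oral (intragastric) or i.p. dose in saline:Tween 80 (4:1) vehicle. Sacrificed on day 3 after ether anaesthesia. Organs fixed in 10% aqueous formalin for histology. Scored against untreated animals from no change to +++ (many changes).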

Mus musculus [2] = assay: Toxicity in CD1 mouse intestine at 300 mg/kg, ip after 3 days by histological study; format: organism-based; design: dose 300 mg/kg, route intraperitoneal; conditions: in vivo, 72 h; outline: as §1
Mus musculus [3] = assay: Toxicity in CD1 mouse assessed as decrease in weight respect to day zero at 150 mg/kg, ip after 3 days; format: organism-based; design: dose 150 mg/kg, route intraperitoneal; scale not given: the % may be the effect or the level left; conditions: in vivo, 72 h
Outline: (§2)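 Healthy 2-month-old female CD1 mice (20–22 g, 5–7 per group) received one dose. Oral doses of 450 or 300 mg/kg were given by intragastric syringe; i.p. doses of 300 or 150 mg/kg by injection. Drugs were suspended in saline:Tween 80 (4:1), and a vehicle-only control was included. Mice were weighed and observed daily for 3 days. Weight change is expressed as percent relative to day zero.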

Mus musculus [4] = assay: Toxicity in CD1 mouse lung at 300 mg/kg, ip after 3 days by histological study; format: organism-based; design: dose 300 mg/kg, route intraperitoneal; conditions: in vivo, 72 h; outline: as §1
Mus musculus [5] = assay: Toxicity in CD1 mouse heart at 450 mg/kg, po after 3 days by histological study; format: organism-based; design: dose 450 mg/kg, route oral; conditions: in vivo, 72 h; outline: as §1
Mus musculus [6] = assay: Toxicity in CD1 mouse assessed as survival at 300 mg/kg, po after 3 days; format: organism-based; design: dose 300 mg/kg, route oral; conditions: in vivo, 72 h
Outline: (§3)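 Healthy 2-month-old female CD1 mice (20–22 g), groups of 5–7, given one oral dose by intragastric syringe or one i.p. injection. Compound suspended in saline:Tween 80 (4:1) with sonication just before dosing; vehicle-treated controls included. Weighed and observed daily over 3 days for skin, physical aspect, activity and faeces; survival recorded at day 3.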

Mus musculus [7] = assay: Toxicity in CD1 mouse assessed as survival at 450 mg/kg, po after 3 days; format: organism-based; design: dose 450 mg/kg, route oral; conditions: in vivo, 72 h; outline: as §3
Mus musculus [8] = assay: Toxicity in CD1 mouse kidney at 300 mg/kg, ip after 3 days by histological study; format: organism-based; design: dose 300 mg/kg, route intraperitoneal; conditions: in vivo, 72 h; outline: as §1
Mus musculus [9] = assay: Toxicity in CD1 mouse liver at 450 mg/kg, po after 3 days by histological study; format: organism-based; design: dose 450 mg/kg, route oral; conditions: in vivo, 72 h; outline: as §1
Mus musculus [10] = assay: Toxicity in CD1 mouse intestine at 450 mg/kg, po after 3 days by histological study; format: organism-based; design: dose 450 mg/kg, route oral; conditions: in vivo, 72 h; outline: as §1
Mus musculus [11] = assay: Toxicity in CD1 mouse brain at 450 mg/kg, po after 3 days by histological study; format: organism-based; design: dose 450 mg/kg, route oral; conditions: in vivo, 72 h; outline: as §1
Trypanosoma cruzi [12] = assay: Antitrypanosomal activity against Trypanosoma cruzi infected in po dosed CD1 mouse assessed as prevention of amastigote nest in heart administered daily for 14 days measured on day 45; format: functional, organism-based
Outline: (§4)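 T. cruzi, a Uruguayan patient isolate, was inoculated intradermally into 2-month-old female CD1 mice (20–22 g). Dosing began on day 15 after parasitaemia was observed. Drugs were suspended in saline:Tween 80 (4:1) and given by intragastric syringe once daily for 14 days, with untreated controls. On day 45 after treatment start, heart and muscle sections were scored by two independent observers for amastigotes and inflammatory infiltrates. Groups had 5–7 mice.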

Mus musculus [13] = assay: Toxicity in CD1 mouse brain at 300 mg/kg, ip after 3 days by histological study; format: organism-based; design: dose 300 mg/kg, route intraperitoneal; conditions: in vivo, 72 h; outline: as §1
Mus musculus [14] = assay: Toxicity in CD1 mouse assessed as decrease in weight respect to day zero at 450 mg/kg, po after 3 days; format: organism-based; design: dose 450 mg/kg, route oral; scale not given: the % may be the effect or the level left; conditions: in vivo, 72 h; outline: as §2
Trypanosoma cruzi [15] = assay: Antitrypanosomal activity against Trypanosoma cruzi infected in po dosed CD1 mouse assessed as prevention of inflammatory infiltrates in heart administered daily for 14 days measured on day 45; format: functional, organism-based; outline: as §4
Mus musculus [16] = assay: Toxicity in CD1 mouse assessed as survival at 300 mg/kg, ip after 3 days; format: organism-based; design: dose 300 mg/kg, route intraperitoneal; conditions: in vivo, 72 h; outline: as §3
Mus musculus [17] = assay: Toxicity in CD1 mouse heart at 300 mg/kg, ip after 3 days by histological study; format: organism-based; design: dose 300 mg/kg, route intraperitoneal; conditions: in vivo, 72 h; outline: as §1
Mus musculus [18] = assay: Toxicity in CD1 mouse assessed as decrease in weight respect to day zero at 300 mg/kg, po after 3 days; format: organism-based; design: dose 300 mg/kg, route oral; scale not given: the % may be the effect or the level left; conditions: in vivo, 72 h; outline: as §2
Mus musculus [19] = assay: Toxicity in CD1 mouse assessed as survival at 150 mg/kg, ip after 3 days; format: organism-based; design: dose 150 mg/kg, route intraperitoneal; conditions: in vivo, 72 h; outline: as §3
Mus musculus [20] = assay: Toxicity in CD1 mouse kidney at 450 mg/kg, po after 3 days by histological study; format: organism-based; design: dose 450 mg/kg, route oral; conditions: in vivo, 72 h; outline: as §1
Trypanosoma cruzi [21] = assay: Growth inhibition of Trypanosoma cruzi Tulahuen 2 epimastigote at 5 uM after 5 days; format: functional; conditions: Trypanosoma cruzi, Tulahuen 2, 120 h; read-out: GI
Mus musculus [22] = assay: Toxicity in CD1 mouse liver at 300 mg/kg, ip after 3 days by histological study; format: organism-based; design: dose 300 mg/kg, route intraperitoneal; conditions: in vivo, 72 h; outline: as §1
Mus musculus [23] = assay: Toxicity in CD1 mouse assessed as haemoglobin level at 450 mg/kg, po after 3 days; format: organism-based; design: dose 450 mg/kg, route oral; conditions: in vivo, 72 h
Outline: (§5)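 Healthy female CD1 mice (5–7 per group) received a single oral dose of 450 mg/kg or an i.p. dose of 300 mg/kg, with vehicle controls. On day 3 they were sacrificed under ether anaesthesia. Blood was drawn from the subclavian artery and kept at 0 °C in EDTA or heparin. Leukocytes, haemoglobin, haematocrit, GPT and GOT were measured within 24 h and compared with normal ranges.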

Mus musculus [24] = assay: Toxicity in CD1 mouse assessed as hematocrite level at 300 mg/kg, ip after 3 days; format: organism-based; design: dose 300 mg/kg, route intraperitoneal; conditions: in vivo, 72 h; outline: as §5
Mus musculus [25] = assay: Toxicity in CD1 mouse assessed as leukocyte level at 300 mg/kg, ip after 3 days; format: organism-based; design: dose 300 mg/kg, route intraperitoneal; conditions: in vivo, 72 h; outline: as §5
Mus musculus [26] = assay: Toxicity in CD1 mouse assessed as haemoglobin level at 300 mg/kg, ip after 3 days; format: organism-based; design: dose 300 mg/kg, route intraperitoneal; conditions: in vivo, 72 h; outline: as §5
Mus musculus [27] = assay: Toxicity in CD1 mouse assessed as glutamic-pyruvate transaminase level at 450 mg/kg, po after 3 days; format: organism-based; design: dose 450 mg/kg, route oral; conditions: in vivo, 72 h; outline: as §5
Mus musculus [28] = assay: Toxicity in CD1 mouse assessed as glutamic-oxalacetate transaminase level at 450 mg/kg, po after 3 days; format: organism-based; design: dose 450 mg/kg, route oral; conditions: in vivo, 72 h; outline: as §5
Mus musculus [29] = assay: Toxicity in CD1 mouse assessed as increase in weight respect to day zero at 450 mg/kg, po after 3 days; conditions: in vivo, 72 h
Mus musculus [30] = assay: Toxicity in CD1 mouse assessed as hematocrite level at 450 mg/kg, po after 3 days; format: organism-based; design: dose 450 mg/kg, route oral; conditions: in vivo, 72 h; outline: as §5
Mus musculus [31] = assay: Toxicity in CD1 mouse assessed as decrease in weight respect to day zero at 300 mg/kg, ip after 3 days; format: organism-based; design: dose 300 mg/kg, route intraperitoneal; scale not given: the % may be the effect or the level left; conditions: in vivo, 72 h; outline: as §2
Mus musculus [32] = assay: Toxicity in CD1 mouse assessed as leukocyte level at 450 mg/kg, po after 3 days; format: organism-based; design: dose 450 mg/kg, route oral; conditions: in vivo, 72 h; outline: as §5
Mus musculus [33] = assay: Toxicity in CD1 mouse assessed as glutamic-pyruvate transaminase level at 300 mg/kg, ip after 3 days; format: organism-based; design: dose 300 mg/kg, route intraperitoneal; conditions: in vivo, 72 h; outline: as §5
Mus musculus [34] = assay: Toxicity in CD1 mouse assessed as glutamic-oxalacetate transaminase level at 300 mg/kg, ip after 3 days; format: organism-based; design: dose 300 mg/kg, route intraperitoneal; conditions: in vivo, 72 h; outline: as §5

Compound | Activity (Mus musculus [1]) | Activity (Mus musculus [2]) | Activity (Mus musculus [4]) | Activity (Mus musculus [5]) | Activity (Mus musculus [7]) | Activity (Mus musculus [8]) | Activity (Mus musculus [9]) | Activity (Mus musculus [10]) | Activity (Mus musculus [11]) | Activity (Mus musculus [13]) | Activity (Mus musculus [17]) | Activity (Mus musculus [20]) | inhibition of growth at 5 µM (Trypanosoma cruzi [21]) [%] | Activity (Mus musculus [22]) | other results
COCCNC(=O)N/N=C/c1ccc([N+](=O)[O-])o1 | Non-toxic | Non-toxic | Non-toxic | Non-toxic | Non-toxic | Non-toxic | Toxic | Non-toxic | Non-toxic | Non-toxic | Non-toxic | Toxic | 20 | Toxic | Activity (Mus musculus [3]): 1%; Activity (Mus musculus [6]): Non-toxic; Activity (Trypanosoma cruzi [12]): Active; Activity (Mus musculus [14]): 0%; Activity (Trypanosoma cruzi [15]): Active; Activity (Mus musculus [16]): Toxic; Activity (Mus musculus [18]): 0%; Activity (Mus musculus [19]): Non-toxic
CCCCCCOC(=O)N/N=C/c1ccc([N+](=O)[O-])o1 | Non-toxic | Non-toxic | Non-toxic | Non-toxic | Non-toxic | Non-toxic | Toxic | Non-toxic | Non-toxic | Non-toxic | Non-toxic | Non-toxic | 93 | Toxic | Activity (Mus musculus [23]): 10.6 g/dL; Activity (Mus musculus [24]): 38.7%; Activity (Mus musculus [25]): 4900 µL⁻¹; Activity (Mus musculus [26]): 12.3 g/dL; Activity (Mus musculus [27]): 34 IU/L; Activity (Mus musculus [28]): 192 IU/L; Activity (Mus musculus [29]): 3%; Activity (Mus musculus [30]): 34.4%; Activity (Mus musculus [31]): 0%; Activity (Mus musculus [32]): 2700 µL⁻¹; Activity (Mus musculus [33]): 32 IU/L; Activity (Mus musculus [34]): 140 IU/L
